Results as given in ChEMBL document CHEMBL3352189 (J Med Chem, 2014).
pEC50: −log10 of the molar value. Activity calls are given as the source filed them. The rule behind the calls is not given here.

What was measured:
Mus musculus [1] = assay: Toxicity in Venezuelan equine encephalitis virus TC83 infected C3H/HeN mouse assessed as induction of hunched posture at 5 mg/kg/day, ip BID for 4 days; type: organism-based; parameters: route intraperitoneal; settings: in vivo, 96 h
[2] = test system: Venezuelan equine encephalitis virus; assay: Antiviral activity against Venezuelan equine encephalitis virus TrD infected in Vero 76 cells assessed as reduction in viral titer at 1 uM by crystal violet staining based microplaque assay relative to untreated control; type: functional
[3] = target: T1, Glutamate NMDA receptor (Rattus norvegicus) (UniProt P35439+Q00959+Q00960+Q00961+Q62645+Q8VHN2+Q9R1M7); assay: Displacement of [3H]MDL 105,519 from rat NMDA receptor glycine binding site binding site at 10 uM; type: protein-complex assay
[4] = Drug concentration in C57BL/6 mouse brain at 10 mg/kg, ip administered as single dose measured after 120 mins by LC/MS analysis based RACE assay; type: ADME, organism-based; parameters: dose 10 mg/kg, route intraperitoneal; settings: read-out: Drug uptake
In short: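 Brain tissue taken at the terminal 120 min point after one intraperitoneal dose (1, 5 or 10 mg/kg) in C57BL/6 mice, 3 per group, with a vehicle cohort. Drug level measured by LC/MS, averaging two injections per sample; reported as mean ± standard deviation, μM.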

Mus musculus [5] = organism: Mus musculus; assay: Displacement of [3H]PDBu from mouse phorbol ester receptor at 10 uM
CYP2C9 = CYP2C9 (Homo sapiens, UniProt P11712); assay: Inhibition of human CYP2C9 at 10 uM; type: ADME
Chain of CYP2C9 (P11712 whole entry): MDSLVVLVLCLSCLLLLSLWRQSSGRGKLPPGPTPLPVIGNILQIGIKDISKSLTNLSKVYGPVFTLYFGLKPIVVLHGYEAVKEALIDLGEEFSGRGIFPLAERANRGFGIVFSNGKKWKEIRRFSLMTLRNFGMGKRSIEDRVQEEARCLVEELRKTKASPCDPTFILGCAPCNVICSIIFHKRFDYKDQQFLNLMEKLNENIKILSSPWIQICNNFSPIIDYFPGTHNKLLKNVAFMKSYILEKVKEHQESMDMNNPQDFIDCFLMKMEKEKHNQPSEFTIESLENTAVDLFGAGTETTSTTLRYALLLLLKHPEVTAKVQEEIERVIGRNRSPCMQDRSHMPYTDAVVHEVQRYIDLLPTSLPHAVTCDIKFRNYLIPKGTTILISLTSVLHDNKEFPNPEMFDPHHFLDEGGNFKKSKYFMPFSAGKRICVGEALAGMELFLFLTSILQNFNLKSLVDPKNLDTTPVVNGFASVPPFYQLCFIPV

[6] = target: Alpha-1A adrenergic receptor (Rattus norvegicus) (UniProt P43140); assay: Displacement of [3H]prazosin from rat adrenergic alpha1A receptor at 10 uM
Chain of Alpha-1A adrenergic receptor (Rattus norvegicus) (P43140 whole entry): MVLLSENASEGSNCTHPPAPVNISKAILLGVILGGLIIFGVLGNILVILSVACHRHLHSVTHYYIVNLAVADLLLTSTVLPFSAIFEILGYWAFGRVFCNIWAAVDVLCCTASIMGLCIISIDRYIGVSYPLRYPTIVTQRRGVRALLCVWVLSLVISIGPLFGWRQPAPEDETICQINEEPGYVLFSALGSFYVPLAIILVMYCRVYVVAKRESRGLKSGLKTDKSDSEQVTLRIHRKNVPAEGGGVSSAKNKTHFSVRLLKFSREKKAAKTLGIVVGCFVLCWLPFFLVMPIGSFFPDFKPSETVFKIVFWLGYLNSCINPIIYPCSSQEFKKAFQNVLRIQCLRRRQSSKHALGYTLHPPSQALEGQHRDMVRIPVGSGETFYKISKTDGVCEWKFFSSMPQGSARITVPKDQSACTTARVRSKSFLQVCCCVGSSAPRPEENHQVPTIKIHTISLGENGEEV

Rattus norvegicus [7] = organism: Rattus norvegicus; assay: Displacement of [35S]ATP-alphaS from rat P2Y channel at 10 uM
[8] = target: Delta-type opioid receptor (Homo sapiens) (UniProt P41143); assay: Displacement of [3H]naltrindole from human delta1 opiate receptor at 10 uM
[9] = test system: Venezuelan equine encephalitis virus; assay: Antiviral activity against Venezuelan equine encephalitis virus TC83 infected in Vero 76 cells assessed as reduction in virus-induced cytopathic effect after 2 days by Celltiter-Glo reagent based assay; type: functional, organism-based; settings: TC83, Vero 76, 48 h
Rattus norvegicus [10] = organism: Rattus norvegicus; assay: Displacement of [125I]triiodothyronine from rat thyroid hormone receptor 10 uM
Mus musculus [11] = assay: Toxicity in Venezuelan equine encephalitis virus TC83 infected C3H/HeN mouse assessed as body weight loss at 40 mg/kg/day, ip BID for 4 days; type: organism-based; parameters: route intraperitoneal; settings: in vivo, 96 h
[12] = target: Adenosine receptor A1 (Homo sapiens) (UniProt P30542); assay: Displacement of [3H]DPCPX from human adenosine A1 receptor at 10 uM
Chain of Adenosine receptor A1 (Homo sapiens) (P30542 whole entry): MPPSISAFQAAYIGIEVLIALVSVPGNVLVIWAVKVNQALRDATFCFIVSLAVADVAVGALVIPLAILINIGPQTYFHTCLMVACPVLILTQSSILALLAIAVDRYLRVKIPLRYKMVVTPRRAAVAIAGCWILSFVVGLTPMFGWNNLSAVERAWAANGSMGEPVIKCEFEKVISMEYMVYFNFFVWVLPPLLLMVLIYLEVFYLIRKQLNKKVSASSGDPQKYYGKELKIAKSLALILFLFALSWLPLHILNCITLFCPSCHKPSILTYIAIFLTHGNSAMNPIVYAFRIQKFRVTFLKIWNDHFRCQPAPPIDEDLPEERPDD

hERG (KCNH2) = hERG (KCNH2) (Homo sapiens, UniProt Q12809); assay: Displacement of [3H]astemizole from human ERG channel at 10 uM; settings: probe [3H]astemizole
[13] = Protein binding in human plasma at 10 uM; type: ADME, cell-free; settings: read-out: PPB (converted)
[14] = target: Alpha-1B adrenergic receptor (Rattus norvegicus) (UniProt P15823); assay: Displacement of [3H]prazosin from rat adrenergic alpha1B receptor at 10 uM
[15] = target: T1, Glutamate NMDA receptor (Rattus norvegicus); assay: Displacement of [3H]TCP from rat NMDA receptor phencyclidine binding site binding site at 10 uM; type: protein-complex assay
[16] = target: Sigma non-opioid intracellular receptor 1 (Homo sapiens) (UniProt Q99720); assay: Displacement of [3H]haloperidol from human sigma1 receptor at 10 uM
Mus musculus [17] = organism: Mus musculus; assay: Displacement of [125I]interleukin-1beta from mouse IL1 receptor at 10 uM
[18] = target: D(1A) dopamine receptor (Homo sapiens) (UniProt P21728); assay: Displacement of [3H]SCH-23390 from human dopamine D1 receptor at 10 uM
Chain of D(1A) dopamine receptor (Homo sapiens) (P21728 whole entry): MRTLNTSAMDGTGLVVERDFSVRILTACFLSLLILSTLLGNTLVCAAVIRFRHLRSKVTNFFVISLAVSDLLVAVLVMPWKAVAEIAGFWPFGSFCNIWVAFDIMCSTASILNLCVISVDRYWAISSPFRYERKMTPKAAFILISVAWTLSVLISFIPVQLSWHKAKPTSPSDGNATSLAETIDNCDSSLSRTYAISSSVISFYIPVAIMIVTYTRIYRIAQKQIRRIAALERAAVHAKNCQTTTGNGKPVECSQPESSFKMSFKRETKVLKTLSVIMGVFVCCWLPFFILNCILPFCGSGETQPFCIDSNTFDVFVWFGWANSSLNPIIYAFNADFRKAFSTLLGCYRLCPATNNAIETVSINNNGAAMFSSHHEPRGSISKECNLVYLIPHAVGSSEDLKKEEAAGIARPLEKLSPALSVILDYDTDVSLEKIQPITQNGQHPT

Mus musculus [19] = assay: Toxicity in Venezuelan equine encephalitis virus TC83 infected C3H/HeN mouse assessed as induction of ruffled fur at 40 mg/kg/day, ip BID for 4 days; type: organism-based; parameters: route intraperitoneal; settings: in vivo, 96 h
[20] = target: Platelet-activating factor receptor (Homo sapiens) (UniProt P25105); assay: Displacement of [3H]PAF from human PAF receptor at 10 uM
[21] = target: Sodium-dependent dopamine transporter (Homo sapiens) (UniProt Q01959); assay: Displacement of [125I]RTI-55 from human DAT at 10 uM
Chain of Sodium-dependent dopamine transporter (Homo sapiens) (Q01959 whole entry): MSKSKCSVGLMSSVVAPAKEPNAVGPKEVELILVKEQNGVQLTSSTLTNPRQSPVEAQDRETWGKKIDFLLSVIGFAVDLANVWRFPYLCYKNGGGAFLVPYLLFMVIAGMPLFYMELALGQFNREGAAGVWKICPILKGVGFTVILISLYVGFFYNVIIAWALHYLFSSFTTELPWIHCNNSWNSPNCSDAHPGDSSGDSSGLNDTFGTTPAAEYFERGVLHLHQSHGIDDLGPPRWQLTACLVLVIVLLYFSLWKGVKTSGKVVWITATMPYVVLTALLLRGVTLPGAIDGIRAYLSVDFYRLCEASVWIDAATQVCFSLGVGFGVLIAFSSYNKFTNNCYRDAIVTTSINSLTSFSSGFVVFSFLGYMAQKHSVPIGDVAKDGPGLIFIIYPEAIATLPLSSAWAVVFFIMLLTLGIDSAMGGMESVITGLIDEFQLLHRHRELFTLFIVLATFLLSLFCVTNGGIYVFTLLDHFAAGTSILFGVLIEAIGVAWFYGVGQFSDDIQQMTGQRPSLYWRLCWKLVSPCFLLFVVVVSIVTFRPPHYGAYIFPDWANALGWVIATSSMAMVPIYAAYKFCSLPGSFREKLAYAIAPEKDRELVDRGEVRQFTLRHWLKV

[22] = target: Sodium-dependent serotonin transporter (Homo sapiens) (UniProt P31645); assay: Displacement of [3H]paroxetine from human SERT at 10 uM
Chain of Sodium-dependent serotonin transporter (Homo sapiens) (P31645 whole entry, looked up): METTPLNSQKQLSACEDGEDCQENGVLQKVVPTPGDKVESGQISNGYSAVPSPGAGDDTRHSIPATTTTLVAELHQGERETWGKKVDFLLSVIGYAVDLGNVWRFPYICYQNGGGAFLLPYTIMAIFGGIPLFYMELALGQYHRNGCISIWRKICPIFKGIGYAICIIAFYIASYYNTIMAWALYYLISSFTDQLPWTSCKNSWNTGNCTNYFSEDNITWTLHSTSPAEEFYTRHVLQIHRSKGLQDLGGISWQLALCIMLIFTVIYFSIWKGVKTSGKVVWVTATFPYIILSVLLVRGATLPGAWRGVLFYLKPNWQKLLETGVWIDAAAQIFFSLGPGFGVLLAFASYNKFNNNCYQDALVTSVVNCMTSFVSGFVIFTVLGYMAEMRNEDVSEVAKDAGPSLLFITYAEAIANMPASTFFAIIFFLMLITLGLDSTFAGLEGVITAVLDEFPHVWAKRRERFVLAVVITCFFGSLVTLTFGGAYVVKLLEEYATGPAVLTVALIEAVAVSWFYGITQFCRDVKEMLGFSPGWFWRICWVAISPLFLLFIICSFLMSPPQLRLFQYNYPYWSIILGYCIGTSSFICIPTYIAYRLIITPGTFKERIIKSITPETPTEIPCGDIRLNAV

Cricetinae = assay: Displacement of [3H]glyburide from hamster KATP channel at 10 uM
Mus musculus [23] = assay: Toxicity in Venezuelan equine encephalitis virus TC83 infected C3H/HeN mouse assessed as induction of lethargy at 5 mg/kg/day, ip BID for 4 days; type: organism-based; parameters: route intraperitoneal; settings: in vivo, 96 h
[24] = target: Histamine H1 receptor (Homo sapiens) (UniProt P35367); assay: Displacement of [3H]pyrilamine from human histamine H1 receptor at 10 uM
[25] = target: Muscarinic acetylcholine receptor M1 (Homo sapiens) (UniProt P11229); assay: Displacement of [3H]N-Methylscopolamine from human muscarinic M1 receptor at 10 uM
[26] = target: Alpha-1D adrenergic receptor (Homo sapiens) (UniProt P25100); assay: Displacement of [3H]prazosin from human adrenergic alpha1D receptor at 10 uM
[27] = target: Sodium-dependent noradrenaline transporter (Homo sapiens) (UniProt P23975); assay: Displacement of [125I]RTI-55 from human NET at 10 uM
[28] = target: D(2) dopamine receptor (Homo sapiens) (UniProt P14416); assay: Displacement of [3H]spiperone from human dopamine D2S receptor at 10 uM
Plasma = assay: Protein binding in mouse plasma at 1 uM; type: ADME, cell-free
Mus musculus [29] = assay: Toxicity in Venezuelan equine encephalitis virus TC83 infected C3H/HeN mouse assessed as induction of lethargy at 40 mg/kg/day, ip BID for 4 days; type: organism-based; parameters: route intraperitoneal; settings: in vivo, 96 h
[30] = target: 5-hydroxytryptamine receptor 3A (Homo sapiens) (UniProt P46098); assay: Displacement of [3H]GR-65630 from human 5HT3 receptor at 10 uM
Chain of 5-hydroxytryptamine receptor 3A (Homo sapiens) (P46098 whole entry): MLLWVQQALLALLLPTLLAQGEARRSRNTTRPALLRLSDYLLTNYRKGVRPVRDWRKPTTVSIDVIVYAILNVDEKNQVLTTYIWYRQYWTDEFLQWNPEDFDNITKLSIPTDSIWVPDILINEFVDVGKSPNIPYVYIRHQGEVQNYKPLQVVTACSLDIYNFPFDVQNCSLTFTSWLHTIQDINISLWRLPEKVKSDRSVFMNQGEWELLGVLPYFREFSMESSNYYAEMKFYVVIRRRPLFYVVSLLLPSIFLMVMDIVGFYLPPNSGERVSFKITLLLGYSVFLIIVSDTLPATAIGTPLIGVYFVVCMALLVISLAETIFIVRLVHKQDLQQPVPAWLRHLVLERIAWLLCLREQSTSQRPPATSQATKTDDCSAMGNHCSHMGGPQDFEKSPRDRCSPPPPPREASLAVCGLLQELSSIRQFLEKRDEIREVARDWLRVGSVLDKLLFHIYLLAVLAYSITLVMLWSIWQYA

Mus musculus [31] = assay: Toxicity in Venezuelan equine encephalitis virus TC83 infected C3H/HeN mouse assessed as body weight loss at 5 mg/kg/day, ip BID for 4 days; type: organism-based; parameters: route intraperitoneal; settings: in vivo, 96 h
[32] = target: Prostaglandin E2 receptor EP4 subtype (Homo sapiens) (UniProt P35408); assay: Displacement of [3H]prostaglandin E2 from human EP4 […] at 10 uM
[33] = target: Mu-type opioid receptor (Homo sapiens) (UniProt P35372); assay: Displacement of [3H]diprenorphine from human mu opiate receptor at 10 uM
Chain of Mu-type opioid receptor (Homo sapiens) (P35372 whole entry): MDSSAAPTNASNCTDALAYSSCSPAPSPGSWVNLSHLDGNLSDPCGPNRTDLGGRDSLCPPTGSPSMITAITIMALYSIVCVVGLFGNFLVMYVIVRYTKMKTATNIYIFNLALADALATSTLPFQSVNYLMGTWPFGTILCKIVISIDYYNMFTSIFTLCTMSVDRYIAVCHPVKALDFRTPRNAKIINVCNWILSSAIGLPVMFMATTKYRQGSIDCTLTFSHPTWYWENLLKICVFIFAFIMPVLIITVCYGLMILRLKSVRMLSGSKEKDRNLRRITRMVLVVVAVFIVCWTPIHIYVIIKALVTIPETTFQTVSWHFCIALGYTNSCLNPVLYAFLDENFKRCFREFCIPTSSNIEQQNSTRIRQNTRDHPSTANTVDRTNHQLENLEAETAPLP

CYP3A4 = CYP3A4 (Homo sapiens, UniProt P08684); assay: Inhibition of human CYP3A4 at 10 uM; type: ADME
Chain of CYP3A4 (P08684 whole entry): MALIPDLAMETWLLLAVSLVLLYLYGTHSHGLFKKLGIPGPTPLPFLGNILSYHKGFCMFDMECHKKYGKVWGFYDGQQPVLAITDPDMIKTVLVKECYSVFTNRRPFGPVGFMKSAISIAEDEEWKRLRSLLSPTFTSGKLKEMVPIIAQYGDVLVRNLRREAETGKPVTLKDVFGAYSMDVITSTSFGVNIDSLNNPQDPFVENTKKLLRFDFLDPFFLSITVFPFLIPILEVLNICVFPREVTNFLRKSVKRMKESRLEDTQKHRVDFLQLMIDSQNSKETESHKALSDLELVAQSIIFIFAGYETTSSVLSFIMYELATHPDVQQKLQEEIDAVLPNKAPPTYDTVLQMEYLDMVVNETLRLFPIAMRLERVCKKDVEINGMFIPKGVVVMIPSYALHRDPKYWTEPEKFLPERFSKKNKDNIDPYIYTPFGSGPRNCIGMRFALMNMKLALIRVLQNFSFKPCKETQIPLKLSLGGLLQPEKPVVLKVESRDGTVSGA
In short: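 Human CYP inhibition run with reference inhibitors as controls: α-naphthoflavone for CYP1A2 and ketoconazole for CYP3A4.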

[34] = target: Melatonin-related receptor (Homo sapiens) (UniProt Q13585); assay: Displacement of [125I]2-Iodomelatonin from human MT1 receptor at 10 uM
Rattus norvegicus [35] = organism: Rattus norvegicus; assay: Displacement of [3H]rolipram from rat Rolipram binding site at 10 uM
[36] = target: Muscarinic acetylcholine receptor M2 (Homo sapiens) (UniProt P08172); assay: Displacement of [3H]N-Methylscopolamine from human muscarinic M2 receptor at 10 uM
Chain of Muscarinic acetylcholine receptor M2 (Homo sapiens) (P08172 whole entry): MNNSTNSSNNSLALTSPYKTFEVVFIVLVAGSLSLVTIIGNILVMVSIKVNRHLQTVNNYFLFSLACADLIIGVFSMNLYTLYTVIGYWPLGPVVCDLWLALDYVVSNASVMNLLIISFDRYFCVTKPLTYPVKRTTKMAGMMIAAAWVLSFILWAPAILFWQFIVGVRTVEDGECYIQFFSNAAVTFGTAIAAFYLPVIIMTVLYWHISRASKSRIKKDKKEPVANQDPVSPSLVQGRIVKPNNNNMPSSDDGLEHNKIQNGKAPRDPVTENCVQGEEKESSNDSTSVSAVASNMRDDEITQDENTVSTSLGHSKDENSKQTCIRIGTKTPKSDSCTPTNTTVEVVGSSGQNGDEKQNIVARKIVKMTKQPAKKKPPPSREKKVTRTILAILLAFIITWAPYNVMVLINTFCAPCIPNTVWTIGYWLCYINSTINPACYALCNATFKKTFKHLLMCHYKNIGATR

CN1CCN(C)/C(=N/c2ccc([N+](=O)[O-])cc2C(=O)Nc2ccccc2)C1
Activity (Mus musculus [1]): Non-toxic
inhibition [2]: Active
inhibition [3]: 12.9%
concentration at 2 h [4]: 350 nM
inhibition (Mus musculus [5]): 0%
inhibition at 10 µM (CYP2C9): 7%
inhibition [6]: 4.41%
inhibition (Rattus norvegicus [7]): 6.41%
inhibition [8]: -2.18%
pEC50 [9]: 7.52
inhibition (Rattus norvegicus [10]): 1.61%
Activity (Mus musculus [11]): Non-toxic
inhibition [12]: 20.4%
inhibition at 10 µM (hERG (KCNH2)): 30%
fraction unbound at 10 µM [13]: 0.23
inhibition [14]: -1.17%
inhibition [15]: 9.28%
inhibition [16]: 6.54%
inhibition (Mus musculus [17]): 3.11%
inhibition [18]: 2.65%
Activity (Mus musculus [19]): Non-toxic
inhibition [20]: 7.04%
inhibition [21]: 10.8%
inhibition [22]: -5.97%
inhibition (Cricetinae): 4.77%
Activity (Mus musculus [23]): Non-toxic
inhibition [24]: 12.3%
inhibition [25]: 0.73%
inhibition [26]: -7.82%
inhibition [27]: 91.1%
inhibition [28]: 9.08%
PPB (Plasma): 85%
Activity (Mus musculus [29]): Non-toxic
inhibition [30]: 1.64%
Activity (Mus musculus [31]): Non-toxic
inhibition [32]: 4.82%
inhibition [33]: 25.4%
inhibition at 10 µM (CYP3A4): 18%
inhibition [34]: 18%
inhibition (Rattus norvegicus [35]): 34.9%
inhibition [36]: 2.1%
